# Experiments:
# MCF-7 cells = test: Proliferation study; type: cell-based; conditions: tamoxifen-sensitive MCF7 cells, 1 nM estradiol, 7 days, MTT
# In short: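 MCF-7 cells were maintained in phenol red free DMEM F-12 HAM with glutamine, penicillin/streptomycin and 10% FBS at 37 °C under 5% CO2. […] Cell number was read by MTT. Two experiments were run, each in triplicate.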
# [1] = molecular target: T1, ER alpha levels in MCF7 cells (Homo sapiens, UniProt P03372); test: Receptor stability study; type: cell-based; conditions: 24 hours, 10 nM estradiol, 100 nM fulvestrant, 10 μM OHT-6C-BODIPY
# T1 sequence (P03372 1-595): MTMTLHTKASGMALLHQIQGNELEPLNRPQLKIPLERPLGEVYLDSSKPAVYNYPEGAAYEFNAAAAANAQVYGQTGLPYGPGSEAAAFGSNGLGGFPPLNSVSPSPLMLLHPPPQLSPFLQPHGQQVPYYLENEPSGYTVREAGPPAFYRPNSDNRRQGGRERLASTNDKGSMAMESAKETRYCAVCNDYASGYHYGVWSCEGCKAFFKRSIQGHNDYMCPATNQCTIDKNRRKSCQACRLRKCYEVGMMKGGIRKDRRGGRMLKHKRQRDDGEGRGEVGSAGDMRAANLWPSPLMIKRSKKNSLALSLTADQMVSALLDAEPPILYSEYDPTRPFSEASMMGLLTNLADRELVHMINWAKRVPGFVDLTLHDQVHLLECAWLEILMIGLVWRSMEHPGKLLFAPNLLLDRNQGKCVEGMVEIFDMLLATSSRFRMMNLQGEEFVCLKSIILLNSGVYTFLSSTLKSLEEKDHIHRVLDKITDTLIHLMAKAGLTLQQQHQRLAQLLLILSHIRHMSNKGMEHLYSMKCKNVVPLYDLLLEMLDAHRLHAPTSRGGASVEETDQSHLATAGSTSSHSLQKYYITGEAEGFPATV
Compound,Effect on estradiol-induced growth (MCF-7 cells),Effect on cellular ER alpha levels [1]
"CC/C(=C(\c1ccc(O)cc1)c1ccc(OCCN(C)C)cc1)c1ccccc1 [OHT, 4-hydroxytamoxifen]",able to block estradiol-induced growth,
C[C@]12CC[C@@H]3c4ccc(O)cc4C[C@@H](CCCCCCCCC[S+]([O-])CCCC(F)(F)C(F)(F)F)[C@H]3[C@@H]1CC[C@@H]2O (some centres unmarked) [fulvestrant],,marked receptor downregulation

# From paper PMC2874112 (Bioconjugate chemistry, 2010)
